Test [1] deals with A2780. The test can be described thus: Antiproliferative activity against human A2780 cells after 3 days by MTT assay. Type of test: functional, cell-based. The conditions noted are these: for IC50: Homo sapiens, A2780, 72 h. Put shortly: (§1)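 Cells plated 6–8 h in 96-well plates. Compound alone, in duplicate at ≥5 concentrations (3-fold serial dilutions, top 100 μM), with final DMSO […] after predilution in FCS. After 3 days, MTT 4 h at 37 °C, formazan dissolved in DMSO, A540. IC50 taken from single dose–response curves; 3–4 experiments. A2780/DX3 kept doxorubicin-free 2–3 days beforehand.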

A short description of test [2]: Antiproliferative activity against human A2780/DX3 cells after 3 days by MTT assay. The test is classed as functional, cell-based. The conditions noted are these: for IC50: Homo sapiens, A2780/DX3, 72 h. In a few lines: as §1
A general note: Tetrazolium dyes change colour on reduction, which living cells bring about.

The subject of test [3] is A2780 ADR. The test can be described thus: Reversal of P-gp 170-mediated multidrug resistance in human A2780/DX3 cells assessed as reduction in doxorubicin IC50 at IC5 pretreated for 6 hrs before doxorubicin administration measured after 3 days by MTT assay. The test is classed as cell-based. More on the design: scale not given: the % may be the effect or the level left. In a few lines:
(§2)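 A2780/DX3 cells went into medium holding the modulator at its MTT-derived 0% or 5% growth-inhibition concentration. Doxorubicin (30–0.048 μM serial dilutions, modulator kept constant) was added 6 h later. MTT (2 mg/mL) was added after 3 days for 4 h at 37 °C, formazan dissolved in DMSO, A540 read. IC50 came from dose–response curves, repeated 4–6 times. % reduction is versus doxorubicin alone in the same experiment. Kruskal–Wallis/Mann–Whitney tests.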

Test [4] relates to A2780 ADR. Put plainly: Reversal of P-gp 170-mediated multidrug resistance in human A2780/DX3 cells assessed as reduction in doxorubicin IC50 at IC0 pretreated for 6 hrs before doxorubicin administration measured after 3 days by MTT assay. Type of test: cell-based. Details: scale not given: the % may be the effect or the level left. In a few lines: as §2
Test [5] concerns A2780 ADR. The test can be described thus: Reversal of P-gp 170-mediated multidrug resistance in human A2780/DX3 cells assessed as increase in intracellular doxorubicin accumulation at 5 times IC5 pretreated for 2 hrs before doxorubicin administration measured after 2 hrs by flow cytometry. The test is classed as cell-based. In a few lines: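 A2780/DX3 cells (kept in 0.1 μM doxorubicin, drug withdrawn 2–3 days before use) seeded in flasks, grown 24 h to 75–85% confluence. Modulator given at five times the 5%-growth-inhibition concentration for 2 h, then 10 μM doxorubicin for 2 h more. Cells trypsinized, fixed in 3.7% paraformaldehyde/2% sucrose in PBS. Flow cytometry, 488 nm excitation, 575 nm bandpass. Read-out is MFI, with % increase taken from the MFI ratio to doxorubicin alone.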
Background: In flow cytometry, cells or beads pass a laser one at a time.

Test [6] has as its system A2780. The test can be described thus: Antiproliferative activity against human A2780 cells at 1.2 uM after 3 days by MTT assay. Type of test: functional. The settings on record: A2780, 72 h.
The nature of test [7]: Antiproliferative activity against human A2780/DX3 cells at 1.0 uM after 3 days by MTT assay. Type of test: functional. The settings on record: A2780/DX3, 72 h.
Test [8] relates to A2780. Put plainly: Antiproliferative activity against human A2780 cells at 1.3 uM after 3 days by MTT assay. Type of test: functional. The conditions noted are these: A2780, 72 h.
A short description of test [9]: Blockade of L-type calcium channel.
The nature of test [10]: Down regulation of P-gp 170 expression in human A2780/DX3 cells after 72 hrs by flow cytometry. Type of test: functional, cell-based. Put shortly: (§3)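 Cells exposed 72 h to compound at concentrations giving 5% or 0% growth inhibition. Then washed in PBS/2% FCS; 2.5 × 10^5 cells stained at 4 °C with anti-Pgp MM4.17 monoclonal, then FITC goat anti-mouse IgG, and analysed by flow cytometry.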

The test system of test [11] is A2780. Put plainly: Down regulation of P-gp 170 expression in human A2780 cells after 72 hrs by flow cytometry. The test is classed as functional, cell-based. In a few lines:
as §3

Test [12] in a line: Antiproliferative activity against human A2780/DX3 cells at 2.2 uM after 3 days by MTT assay. Type of test: functional. The settings on record: A2780/DX3, 72 h.
For test [13], the system named is A2780. The test can be described thus: Antiproliferative activity against human A2780 cells at 9.4 uM after 3 days by MTT assay. Type of test: functional. The settings on record: A2780, 72 h.
The nature of test [14]: Antiproliferative activity against human A2780/DX3 cells at 4.2 uM after 3 days by MTT assay. The test is classed as functional. The settings on record: A2780/DX3, 72 h.
For test [15], the system named is A2780. Put plainly: Antiproliferative activity against human A2780 cells at 13.1 uM after 3 days by MTT assay. Type of test: functional. The settings on record: A2780, 72 h.
Test [16] can be described thus: Antiproliferative activity against human A2780/DX3 cells at 3.0 uM after 3 days by MTT assay. Type of test: functional. The conditions noted are these: A2780/DX3, 72 h.
For test [17], the system named is A2780. The test can be described thus: Antiproliferative activity against human A2780 cells at 3.1 uM after 3 days by MTT assay. Type of test: functional. The conditions noted are these: A2780, 72 h.
The nature of test [18]: Antiproliferative activity against human A2780/DX3 cells at 3.7 uM after 3 days by MTT assay. The settings on record: A2780/DX3, 72 h. Type of test: functional.
The subject of test [19] is A2780. Put plainly: Antiproliferative activity against human A2780 cells at 12.2 uM after 3 days by MTT assay. Type of test: functional. The conditions noted are these: A2780, 72 h.
Test [20] deals with A2780. Put plainly: Antiproliferative activity against human A2780 cells at 2.1 uM after 3 days by MTT assay. The test is classed as functional. The settings on record: A2780, 72 h.
Test [21] is described as follows: Antiproliferative activity against human A2780/DX3 cells at 1.5 uM after 3 days by MTT assay. Type of test: functional. The conditions noted are these: A2780/DX3, 72 h.

As a reminder, the IC50 is the concentration that inhibits the measured activity by half. The term inhibition denotes the change of the read-out against control, counted positive when it falls. Usually EC50 stands for the midpoint of the concentration-response curve.

The source made the active and inactive calls. The rule behind the calls is not given here.

Consider `CCCCOC1(c2ccc(Br)cc2)SC=C(C)n2c1noc2=O` (centres undefined), for which the IC5 worked out at 7.7 µM in the test with A2780 [1] and 3.2 µM in [2]. The half-maximal inhibitory concentration (IC50) in the test with A2780 [1] was 82 µM; in [2] it was 78 µM. Moreover, the Activity with A2780 ADR [3] is 3%; with A2780 ADR [4] it was 3%; with A2780 ADR [5], < 48%. In the test on A2780 [6], this compound returned an inhibition at 1.2 µM of 0%. In addition, the inhibition at 1 µM in [7] stood at 0%.
The compound `COc1ccc([C@@H]2Sc3ccccc3N(CCN(C)C)C(=O)[C@@H]2OC(C)=O)cc1` [DILTIAZEM] gave an inhibition at 1.3 µM in the test with A2780 [8] of 0%. In addition, the EC50 in [9] was found to be 0.79 µM. For the same compound, the IC5 amounted to 2.8 µM in the test with A2780 [1] and 20.6 µM in test [2]. For the same compound, the IC50 in the test on A2780 [1] is 163 µM; in test [2], > 100 µM. The Activity in the test on A2780 ADR [3] was -84%; with A2780 ADR [4], -72%; in the test with A2780 ADR [5], 699%. Besides, the outcome (in test [10]; in the test with A2780 [11]) was inactive. The compound also showed an inhibition at 2.2 µM in test [12] of 0%.
As to `COC1(c2ccc(Br)cc2)SC=C(C)n2c1noc2=O` (centres undefined), in the test on A2780 [13], 9.4 µM produced 0% inhibition. Moreover, the IC5 in the test with A2780 [1] turned out to be 21.6 µM; in [2], 8.9 µM. Besides, the concentration for half-maximal inhibition (IC50) with A2780 [1] was 148 µM; in test [2], > 100 µM. Moreover, the Activity is -9% in the test with A2780 ADR [3], -9% in the test with A2780 ADR [4] and < 48% in the test with A2780 ADR [5]. Further, testing at 4.2 µM in test [14] gave an inhibition of 0%.
With `COC1(c2ccc(Cl)cc2)SC=C(C)n2c1noc2=O` (centres undefined), in the test with A2780 [15], the inhibition at 13.1 µM turned out to be 0%. For the same compound, the IC5 with A2780 [1] worked out at 28.4 µM; in test [2], 11.7 µM. The figures for the concentration for half-maximal inhibition (IC50) (with A2780 [1]; in test [2]) were 166 µM and 113 µM, respectively. Moreover, the Activity with A2780 ADR [5] is < 48%. Besides, at 3 µM the inhibition in [16] was 0%.
For `CC1=CSC(O)(c2cccc([N+](=O)[O-])c2)c2noc(=O)n21` (centres undefined), the inhibition at 3.1 µM in the test on A2780 [17] came to 0%. The IC5 in the test on A2780 [1] was determined as 3.95 µM; in [2] it was 15.9 µM. The half-inhibitory concentration (IC50) with A2780 [1] came out at 159 µM; in [2] it was 129 µM. In addition, the Activity with A2780 ADR [3] is 10%; with A2780 ADR [4], -21%; with A2780 ADR [5] it was < 48%. In addition, in test [18], the inhibition at 3.7 µM came to 0%.
Consider `CCCCOC1(c2ccc(Cl)cc2)SC=C(C)n2c1noc2=O` (centres undefined), for which the IC5 in the test with A2780 [1] is 19.7 µM; in [2], 2.2 µM. Moreover, the IC50 was determined as 89 µM with A2780 [1] and 49 µM in [2]. Further, the Activity in the test on A2780 ADR [3] was -16%; with A2780 ADR [4] it was -21%; in the test with A2780 ADR [5], < 48%. The inhibition at 12.2 µM in the test on A2780 [19] was 0%. The compound further yielded an inhibition at 1 µM in test [7] of 0%.
Compound `CC1=CSC(O)(c2ccc([N+](=O)[O-])cc2)c2noc(=O)n21` (centres undefined) yielded an inhibition at 2.1 µM in the test with A2780 [20] of 0%. Also, the figures for the IC5 (with A2780 [1]; in [2]) were 7.7 µM and 2.9 µM, respectively. Further, the concentration for half-maximal inhibition (IC50) (in the test with A2780 [1]; in test [2]) was > 100 µM throughout. In addition, the Activity in the test with A2780 ADR [3] was -10%; in the test with A2780 ADR [4] it was 26%; in the test with A2780 ADR [5], < 48%. For the same compound, at 1.5 µM the inhibition in test [21] was 0%.

For the origin of these results see ChEMBL document CHEMBL1139365, “Inhibition of MDR1 activity in vitro by a novel class of diltiazem analogues: toward new candidates” (J Med Chem, 2009).
